# According to ChEMBL document CHEMBL4033652, “Design, synthesis, and pharmacological evaluation of 4-azolyl-benzamide derivatives as novel GPR52 agonists” (Bioorg Med Chem, 2017):
# Calls of active or inactive are those of the source. The calls are words filed in the database; no cut-off is given here.
# Assays:
# [1] = Metabolic stability in mouse liver microsomes at 1 uM after 15 to 30 mins in presence of NADPH by LC/MS/MS analysis; format: ADME, microsome; settings: read-out: Stability
# Procedure, shortened: (§1)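 Human, rat or mouse liver microsomes (0.2 mg/mL protein) incubated with test compound at 1 µmol/L in 50 mmol/L phosphate buffer pH 7.4. Reaction started with an NADPH-generating system, run 15 and 30 min at 37°C, stopped with acetonitrile. Duplicates. Parent compound loss measured by LC/MS/MS.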
# [2] = biological target: T1, G-protein coupled receptor 52 (Homo sapiens, UniProt Q9Y2T5); assay: Agonist activity at human GPR52 expressed in CHO cells assessed as increase in cAMP level after 30 mins by AlphaScreen assay; format: functional, cell-based
# T1 sequence (Q9Y2T5 whole entry): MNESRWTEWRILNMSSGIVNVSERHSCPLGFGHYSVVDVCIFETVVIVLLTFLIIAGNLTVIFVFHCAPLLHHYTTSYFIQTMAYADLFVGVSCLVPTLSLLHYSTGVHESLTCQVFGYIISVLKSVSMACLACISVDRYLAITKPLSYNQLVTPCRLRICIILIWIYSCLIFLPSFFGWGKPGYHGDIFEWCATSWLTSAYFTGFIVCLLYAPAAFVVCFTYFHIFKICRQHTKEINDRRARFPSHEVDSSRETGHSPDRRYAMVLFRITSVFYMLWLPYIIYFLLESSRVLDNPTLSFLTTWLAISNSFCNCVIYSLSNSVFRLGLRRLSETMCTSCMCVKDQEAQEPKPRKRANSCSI
# Procedure, shortened: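 CHO cells stably expressing human GPR52 (10,000/well) exposed to compound at various concentrations, 30 min, 37°C, in HBSS with 5 mM HEPES pH 7.6, 0.5% BSA, 100 µM IBMX and 100 µM Ro20-1724. AlphaScreen acceptor/donor beads added overnight at room temperature. Response expressed relative to a reference benzofuran agonist (100%). EC50 from mean curves, n = 2–4, 95% CI.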
# [3] = Metabolic stability in human liver microsomes at 1 uM after 15 to 30 mins in presence of NADPH by LC/MS/MS analysis; format: ADME, microsome; settings: read-out: Stability; procedure, shortened: as §1
# Homo sapiens = organism: Homo sapiens; assay: Inhibition of AMPA receptor (unknown origin) at 10 uM
# [4] = Metabolic stability in rat liver microsomes at 1 uM after 15 to 30 mins in presence of NADPH by LC/MS/MS analysis; format: ADME, microsome; settings: read-out: Stability; procedure, shortened: as §1
# Mus musculus [5] = assay: Anti-psychotic activity in ICR mouse assessed as inhibition of methamphetamine-induced hyperlocomotion at 10 mg/kg, po pretreated for 60 mins followed by methamphetamine administration measured after 150 mins; format: functional, organism-based
# Procedure, shortened: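 Male ICR mice aged 7–8 weeks, housed singly in activity-monitor cages and habituated 60 min. Compound given p.o. (1–30 mg/kg range tested). Methamphetamine 2 mg/kg s.c. given 60 min later. Activity counts recorded for 150 min after compound dosing. Mean ± SEM, t-test and Williams test.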
# [6] = biological target: G-protein coupled receptor 52 (Mus musculus, UniProt P0C5J4); assay: Agonist activity at mouse GPR52
# G-protein coupled receptor 52 (Mus musculus, UniProt P0C5J4), sequence (P0C5J4 whole entry): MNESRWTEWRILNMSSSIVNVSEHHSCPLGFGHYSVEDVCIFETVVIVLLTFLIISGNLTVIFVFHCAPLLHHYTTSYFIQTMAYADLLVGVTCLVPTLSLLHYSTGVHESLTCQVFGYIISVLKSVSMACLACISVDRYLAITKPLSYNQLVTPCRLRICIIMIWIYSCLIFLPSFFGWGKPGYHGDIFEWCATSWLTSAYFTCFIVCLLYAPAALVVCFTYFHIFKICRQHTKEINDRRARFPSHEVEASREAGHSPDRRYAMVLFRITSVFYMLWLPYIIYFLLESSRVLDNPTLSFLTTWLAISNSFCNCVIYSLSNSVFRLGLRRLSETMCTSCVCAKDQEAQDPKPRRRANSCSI
# [7] = Ratio of AUC (0 to 24 hrs) in ICR mouse brain to plasma at 30 mg/kg, po; format: ADME, organism-based; settings: brain and plasma, read-out: Ratio AUC
# [8] = MRT in ICR mouse brain at 10 mg/kg, po by LC/MS/MS analysis; format: ADME, organism-based
# Procedure, shortened: (§2)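 Male ICR mice dosed orally at 10 or 30 mg/kg as a suspension in 0.5% methylcellulose. Blood and brain taken at 0.25, 0.5, 1, 2, 4, 8 and 24 h, n = 3 per time point. Plasma separated; brain homogenized in saline. Samples mixed with acetonitrile, centrifuged, supernatant quantified by LC/MS/MS.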
# [9] = AUC (0 to 24 hrs) in ICR mouse plasma at 30 mg/kg, po by LC/MS/MS analysis; format: ADME, organism-based; set-up: time < 24 hr, dose 30 mg/kg, route oral; procedure, shortened: as §2
# [10] = Tmax in ICR mouse plasma at 10 mg/kg, po by LC/MS/MS analysis; format: ADME, organism-based; procedure, shortened: as §2
# [11] = MRT in ICR mouse plasma at 30 mg/kg, po by LC/MS/MS analysis; format: ADME, organism-based; procedure, shortened: as §2
# [12] = biological target: D(1A) dopamine receptor (Homo sapiens) (UniProt P21728); assay: Inhibition of dopamine D1 receptor (unknown origin) at 10 uM
# D(1A) dopamine receptor (Homo sapiens), sequence (P21728 whole entry): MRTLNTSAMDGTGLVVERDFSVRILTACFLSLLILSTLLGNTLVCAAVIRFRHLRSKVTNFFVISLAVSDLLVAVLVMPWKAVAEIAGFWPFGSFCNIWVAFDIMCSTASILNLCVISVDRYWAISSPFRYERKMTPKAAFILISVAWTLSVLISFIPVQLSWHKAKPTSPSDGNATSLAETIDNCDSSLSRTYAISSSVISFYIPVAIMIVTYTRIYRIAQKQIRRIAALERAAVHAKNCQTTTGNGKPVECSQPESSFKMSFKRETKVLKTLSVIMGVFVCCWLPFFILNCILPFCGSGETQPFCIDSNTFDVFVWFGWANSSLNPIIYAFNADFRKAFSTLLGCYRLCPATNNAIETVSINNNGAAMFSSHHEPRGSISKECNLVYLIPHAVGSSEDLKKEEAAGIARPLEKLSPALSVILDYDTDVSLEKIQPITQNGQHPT
# [13] = AUC (0 to 8 hrs) in Sprague-Dawley rat at 1 mg/kg, po administered as cassette dose by LC-MS/MS analysis; format: ADME, organism-based; set-up: time < 8 hr, dose 1 mg/kg, route oral; settings: in vivo
# Procedure, shortened: (§3)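 Cassette dosing in non-fasted male SD rats (n = 3): i.v. 0.1 mg/kg or p.o. 1 mg/kg. Plasma prepared from blood, deproteinized, centrifuged, supernatant measured by LC/MS/MS. AUC taken over 0–8 h.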
# [14] = Cmax in ICR mouse plasma at 10 mg/kg, po by LC/MS/MS analysis; format: ADME, organism-based; set-up: dose 10 mg/kg, route oral; procedure, shortened: as §2
# [15] = AUC (0 to 24 hrs) in ICR mouse plasma at 10 mg/kg, po by LC/MS/MS analysis; format: ADME, organism-based; set-up: time < 24 hr, dose 10 mg/kg, route oral; procedure, shortened: as §2
# [16] = Protein binding in ICR mouse plasma at 1 uM after 24 hrs by LC/MS/MS based equilibrium dailysis method; format: ADME, cell-free; settings: read-out: PPB (converted)
# Procedure, shortened: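 Plasma from male ICR mice spiked with compound at a final 1 µmol/L. Equilibrium dialysis (MWCO 6–8 kDa) against PBS for 24 h at room temperature. Both sides quantified by LC-MS/MS; bound fraction calculated from the plasma and PBS concentrations.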
# [17] = biological target: Glutamate [NMDA] receptor (Homo sapiens) (UniProt Q05586+Q12879+Q13224+O15399+O60391+Q14957+Q8TCU5); assay: Inhibition of NMDA receptor (unknown origin) at 10 uM
# [18] = Ratio of AUC (0 to 24 hrs) in ICR mouse brain to plasma at 10 mg/kg, po; format: ADME, organism-based; settings: brain and plasma, read-out: Ratio AUC
# [19] = MRT in ICR mouse brain at 30 mg/kg, po by LC/MS/MS analysis; format: ADME, organism-based; procedure, shortened: as §2
# [20] = Tmax in ICR mouse brain at 30 mg/kg, po by LC/MS/MS analysis; format: ADME, organism-based; procedure, shortened: as §2
# [21] = Cmax in ICR mouse brain at 30 mg/kg, po by LC/MS/MS analysis; format: ADME, organism-based; set-up: dose 30 mg/kg, route oral; procedure, shortened: as §2
# [22] = Tmax in ICR mouse plasma at 30 mg/kg, po by LC/MS/MS analysis; format: ADME, organism-based; procedure, shortened: as §2
# [23] = Cmax in ICR mouse plasma at 30 mg/kg, po by LC/MS/MS analysis; format: ADME, organism-based; set-up: dose 30 mg/kg, route oral; procedure, shortened: as §2
# Mus musculus [24] = assay: Toxicity in ICR mouse model of methamphetamine-induced hyperlocomotion assessed as cataleptogenic effect at 10 mg/kg, po; format: organism-based; settings: in vivo
# [25] = MRT in ICR mouse plasma at 10 mg/kg, po by LC/MS/MS analysis; format: ADME, organism-based; procedure, shortened: as §2
# [26] = biological target: T1, G-protein coupled receptor 52; assay: Agonist activity at human GPR52 expressed in CHO cells assessed as increase in cAMP level after 30 mins by AlphaScreen assay relative to (N-(2-hydroxyethyl)-3-(2-(3-(trifluoromethyl)benzyl)-1-benzofuran-4-yl)benzamide); format: functional, cell-based
# Procedure, shortened: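 CHO cells stably expressing human GPR52, 10,000 cells per well, exposed to compound 30 min at 37°C in HBSS with 5 mM HEPES pH 7.6, 0.5% BSA, 100 µM IBMX and 100 µM Ro20-1724. cAMP measured by AlphaScreen with acceptor and biotinylated donor beads after overnight room-temperature incubation. Emax set relative to the reference benzofuran benzamide (100%). EC50 taken from mean curves, n = 2–4, with 95% CI.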
# [27] = Cmax in ICR mouse brain at 10 mg/kg, po by LC/MS/MS analysis; format: ADME, organism-based; set-up: dose 10 mg/kg, route oral; procedure, shortened: as §2
# Brain [28] = assay: AUC (0 to 24 hrs) in ICR mouse brain at 10 mg/kg, po by LC/MS/MS analysis; format: ADME, organism-based; set-up: time < 24 hr, dose 10 mg/kg, route oral; settings: in vivo; procedure, shortened: as §2
# [29] = biological target: G-protein coupled receptor 52 (Mus musculus) (UniProt P0C5J4); assay: Agonist activity at mouse GPR52 relative to (N-(2-hydroxyethyl)-3-(2-(3-(trifluoromethyl)benzyl)-1-benzofuran-4-yl)benzamide)
# G-protein coupled receptor 52 (Mus musculus), sequence (P0C5J4 whole entry): as the sequence (P0C5J4 whole entry) above
# [30] = Total clearance in Sprague-Dawley rat at 0.1 mg/kg, iv or 1 mg/kg, po administered as cassette dose by LC/MS/MS analysis; format: ADME, organism-based; settings: in vivo; procedure, shortened: as §3
# [31] = Oral bioavailability in Sprague-Dawley rat at 1 mg/kg administered as cassette dose by LC-MS/MS analysis; format: ADME, organism-based; settings: in vivo; procedure, shortened: as §3
# [32] = Tmax in ICR mouse brain at 10 mg/kg, po by LC/MS/MS analysis; format: ADME, organism-based; procedure, shortened: as §2
# dopamine D2L receptor = dopamine D2L receptor (Homo sapiens, UniProt P14416); assay: Inhibition of dopamine D2L receptor (unknown origin) at 10 uM
# dopamine D2L receptor, sequence (P14416 whole entry): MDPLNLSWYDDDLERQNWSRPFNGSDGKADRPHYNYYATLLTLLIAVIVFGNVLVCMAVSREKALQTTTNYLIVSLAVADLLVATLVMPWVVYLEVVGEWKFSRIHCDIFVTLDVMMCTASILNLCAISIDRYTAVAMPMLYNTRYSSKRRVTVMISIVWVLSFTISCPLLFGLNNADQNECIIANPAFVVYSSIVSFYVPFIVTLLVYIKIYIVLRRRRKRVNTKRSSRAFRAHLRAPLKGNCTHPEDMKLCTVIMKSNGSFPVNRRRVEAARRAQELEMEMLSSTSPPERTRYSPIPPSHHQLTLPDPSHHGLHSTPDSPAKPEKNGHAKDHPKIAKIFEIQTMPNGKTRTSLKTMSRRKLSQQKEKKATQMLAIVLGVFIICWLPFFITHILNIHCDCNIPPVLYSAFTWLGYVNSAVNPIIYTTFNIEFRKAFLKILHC
# Brain [33] = assay: AUC (0 to 24 hrs) in ICR mouse brain at 30 mg/kg, po by LC/MS/MS analysis; format: ADME, organism-based; set-up: time < 24 hr, dose 30 mg/kg, route oral; settings: in vivo; procedure, shortened: as §2
# [34] = biological target: 5-hydroxytryptamine receptor 2A (Homo sapiens) (UniProt P28223); assay: Inhibition of 5-HT2 receptor (unknown origin) at 10 uM
# 5-hydroxytryptamine receptor 2A (Homo sapiens), sequence (P28223 whole entry): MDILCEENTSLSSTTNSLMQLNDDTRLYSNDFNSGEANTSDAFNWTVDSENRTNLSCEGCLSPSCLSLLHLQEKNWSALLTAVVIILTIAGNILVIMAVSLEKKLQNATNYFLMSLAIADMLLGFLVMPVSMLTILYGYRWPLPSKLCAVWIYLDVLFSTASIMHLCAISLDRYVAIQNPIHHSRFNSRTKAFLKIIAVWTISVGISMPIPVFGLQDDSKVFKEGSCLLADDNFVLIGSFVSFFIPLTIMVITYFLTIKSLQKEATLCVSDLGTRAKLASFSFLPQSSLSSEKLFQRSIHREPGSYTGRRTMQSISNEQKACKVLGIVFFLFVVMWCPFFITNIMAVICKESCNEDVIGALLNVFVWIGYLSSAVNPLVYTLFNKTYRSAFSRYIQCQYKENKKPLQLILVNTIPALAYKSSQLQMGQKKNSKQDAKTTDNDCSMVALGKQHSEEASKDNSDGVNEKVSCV
structure (smiles),measurement,setting,value
Cc1cc(-n2nc(Cc3cc(F)cc(C(F)(F)F)c3)nc2C)ccc1C(N)=O [TP-024],microsomal CLint at 1 µM,[1],24 µL/min/mg
same,EC50,[2],0.075 µM
same,microsomal CLint at 1 µM,[3],17 µL/min/mg
same,inhibition,Homo sapiens,< 50%
same,microsomal CLint at 1 µM,[4],9 µL/min/mg
same,inhibition,Mus musculus [5],Active
same,EC50,[6],0.071 µM
same,Kp,[7],1.68
same,MRT,[8],2.06 h
same,AUC(0-t) at 24 h,[9],6.2 µg·h/mL
same,Tmax,[10],0.5 h
same,MRT,[11],3.54 h
same,inhibition,[12],< 50%
same,AUC(0-t) at 8 h,[13],0.384 µg·h/mL
same,Cmax,[14],0.688 µg/mL
same,AUC(0-t) at 24 h,[15],2.43 µg·h/mL
same,"fraction unbound at 24 h, 1 µM",[16],0.199
same,inhibition,[17],< 50%
same,Kp,[18],1.53
same,MRT,[19],3.25 h
same,Tmax,[20],1 h
same,Cmax,[21],2330 ng/g
same,Tmax,[22],1 h
same,Cmax,[23],1.21 µg/mL
same,Activity,Mus musculus [24],Non-Toxic
same,MRT,[25],2.29 h
same,Emax,[26],122%
same,Cmax,[27],1020 ng/g
same,AUC,Brain [28],3.731 µg·h/g
same,Emax,[29],114%
same,clearance,[30],1.41 L/h/kg
same,bioavailability,[31],53.8%
same,Tmax,[32],0.5 h
same,inhibition at 10 µM,dopamine D2L receptor,< 50%
same,AUC,Brain [33],10.414 µg·h/g
same,inhibition,[34],< 50%
CCc1cc(-c2sc(Cc3cccc(C(F)(F)F)c3)nc2C)ccc1C(N)=O,EC50,[2],0.083 µM
same,Emax,[26],84%
Cc1cc(-n2cc(Cc3cc(F)cc(C(F)(F)F)c3)nc2C)ccc1C(N)=O,EC50,[2],0.059 µM
same,AUC(0-t) at 8 h,[13],0.268 µg·h/mL
same,Emax,[26],107%
same,clearance,[30],1.13 L/h/kg
same,bioavailability,[31],28.4%
Cc1cc(-c2sc(Cc3ccccc3Cl)nc2C)ccc1C(N)=O,EC50,[2],3.9 µM
same,Emax,[26],51%
Cc1cc(-c2sc(Cc3cccc(C(F)(F)F)c3)nc2C)ccc1C(N)=O,EC50,[2],0.073 µM
same,Emax,[26],86%
Cc1cc(-c2sc(Cc3ccc(Cl)cc3)nc2C)ccc1C(N)=O,EC50,[2],0.21 µM
same,Emax,[26],60%
Cc1cc(-c2sc(Cc3cc(F)cc(C(F)(F)F)c3)nc2C)ccc1C(N)=O,EC50,[2],0.011 µM
same,AUC(0-t) at 8 h,[13],0.0605 µg·h/mL
same,Emax,[26],93%
same,clearance,[30],2.37 L/h/kg
same,bioavailability,[31],14%
Cc1cc(-c2sc(Cc3cccc(Cl)c3)nc2C)ccc1C(N)=O,EC50,[2],0.13 µM
same,Emax,[26],75%
Cc1cc(-c2sc(Cc3cccc(F)c3)nc2C)ccc1C(N)=O,EC50,[2],0.26 µM
same,Emax,[26],75%
COc1cc(-c2sc(Cc3cccc(C(F)(F)F)c3)nc2C)ccc1C(N)=O,EC50,[2],0.17 µM
same,Emax,[26],88%
Cc1nc(Cc2cccc(C(F)(F)F)c2)sc1-c1ccc(C(N)=O)c(F)c1,EC50,[2],0.38 µM
same,Emax,[26],84%
